Test results: ChEMBL document CHEMBL4002589, “Tri- and Tetrasubstituted Pyridinylimidazoles as Covalent Inhibitors of c-Jun N-Terminal Kinase 3” (J Med Chem, 2017)
Active and inactive are the calls of the source. No cut-off for these calls is given here.

Legend:
[1] = test system: Mitogen-activated protein kinase 10 (Homo sapiens), P53779 [C154A]; test: Covalent binding affinity to JNK3 C154A mutant (unknown origin) at 5 molar excess after 1 hr by LC-muESI-QTOF mass spectrometry
In short: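 Intact-protein mass spectrometry with a JNK3 mutant carrying Cys-154→Ala. Inhibitor is incubated with the protein. Unbound and reversibly bound ligand are removed by chromatography and by a high declustering potential before ionization. The protein is then analysed by LC-µESI-QTOF to look for a mass shift from a covalent adduct.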

[2] = target: Dual specificity protein kinase CLK4 (Homo sapiens) (UniProt Q9HAZ1); test: Inhibition of CLK4 (unknown origin) assessed as residual activity at 1 uM relative to control
In short: (§1)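 Each inhibitor is tested at a single concentration, 1 µM or 0.5 µM depending on the compound. Results are reported as residual kinase activity.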

[3] = target: Casein kinase I isoform delta (Homo sapiens) (UniProt P48730); test: Inhibition of CK1 delta (unknown origin) assessed as residual activity at 1 uM relative to control; in short: as §1
[4] = target: Mitogen-activated protein kinase kinase kinase 10 (Homo sapiens) (UniProt Q02779); test: Inhibition of MAP3K10 (unknown origin) assessed as residual activity at 1 uM relative to control; in short: as §1
[5] = target: T1, Serine/threonine-protein kinase D3 (Homo sapiens) (UniProt O94806); test: Inhibition of human PKC-nu (3 to 890 residues) expressed in Sf9 cells assessed as residual activity at 1 uM relative to control; in short: as §1
T1 sequence (whole entry): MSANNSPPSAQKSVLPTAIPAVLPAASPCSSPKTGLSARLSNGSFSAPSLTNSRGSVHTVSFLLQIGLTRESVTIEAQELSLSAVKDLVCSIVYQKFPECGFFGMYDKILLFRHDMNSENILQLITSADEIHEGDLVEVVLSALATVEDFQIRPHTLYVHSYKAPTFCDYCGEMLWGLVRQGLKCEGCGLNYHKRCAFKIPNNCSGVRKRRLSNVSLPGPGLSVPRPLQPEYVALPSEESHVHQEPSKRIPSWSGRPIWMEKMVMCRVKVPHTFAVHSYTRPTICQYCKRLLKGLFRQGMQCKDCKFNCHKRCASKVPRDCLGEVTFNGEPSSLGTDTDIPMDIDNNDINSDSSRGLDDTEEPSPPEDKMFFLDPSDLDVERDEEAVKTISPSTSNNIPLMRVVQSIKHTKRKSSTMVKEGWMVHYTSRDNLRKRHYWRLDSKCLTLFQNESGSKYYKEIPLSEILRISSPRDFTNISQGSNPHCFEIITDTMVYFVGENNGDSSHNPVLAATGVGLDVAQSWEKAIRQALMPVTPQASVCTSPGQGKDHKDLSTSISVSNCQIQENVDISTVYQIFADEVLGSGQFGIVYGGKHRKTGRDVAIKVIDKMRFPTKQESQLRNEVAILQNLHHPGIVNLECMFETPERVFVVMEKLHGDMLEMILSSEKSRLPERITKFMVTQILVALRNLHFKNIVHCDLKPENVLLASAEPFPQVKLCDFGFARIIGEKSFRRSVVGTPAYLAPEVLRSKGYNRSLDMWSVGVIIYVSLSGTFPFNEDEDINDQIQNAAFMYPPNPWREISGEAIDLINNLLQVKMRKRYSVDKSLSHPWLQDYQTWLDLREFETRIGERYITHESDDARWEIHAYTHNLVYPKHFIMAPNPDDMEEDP

Sequence of Mitogen-activated protein kinase kinase kinase 10 (Homo sapiens) (Q02779 whole entry, looked up, the tested form may be a part): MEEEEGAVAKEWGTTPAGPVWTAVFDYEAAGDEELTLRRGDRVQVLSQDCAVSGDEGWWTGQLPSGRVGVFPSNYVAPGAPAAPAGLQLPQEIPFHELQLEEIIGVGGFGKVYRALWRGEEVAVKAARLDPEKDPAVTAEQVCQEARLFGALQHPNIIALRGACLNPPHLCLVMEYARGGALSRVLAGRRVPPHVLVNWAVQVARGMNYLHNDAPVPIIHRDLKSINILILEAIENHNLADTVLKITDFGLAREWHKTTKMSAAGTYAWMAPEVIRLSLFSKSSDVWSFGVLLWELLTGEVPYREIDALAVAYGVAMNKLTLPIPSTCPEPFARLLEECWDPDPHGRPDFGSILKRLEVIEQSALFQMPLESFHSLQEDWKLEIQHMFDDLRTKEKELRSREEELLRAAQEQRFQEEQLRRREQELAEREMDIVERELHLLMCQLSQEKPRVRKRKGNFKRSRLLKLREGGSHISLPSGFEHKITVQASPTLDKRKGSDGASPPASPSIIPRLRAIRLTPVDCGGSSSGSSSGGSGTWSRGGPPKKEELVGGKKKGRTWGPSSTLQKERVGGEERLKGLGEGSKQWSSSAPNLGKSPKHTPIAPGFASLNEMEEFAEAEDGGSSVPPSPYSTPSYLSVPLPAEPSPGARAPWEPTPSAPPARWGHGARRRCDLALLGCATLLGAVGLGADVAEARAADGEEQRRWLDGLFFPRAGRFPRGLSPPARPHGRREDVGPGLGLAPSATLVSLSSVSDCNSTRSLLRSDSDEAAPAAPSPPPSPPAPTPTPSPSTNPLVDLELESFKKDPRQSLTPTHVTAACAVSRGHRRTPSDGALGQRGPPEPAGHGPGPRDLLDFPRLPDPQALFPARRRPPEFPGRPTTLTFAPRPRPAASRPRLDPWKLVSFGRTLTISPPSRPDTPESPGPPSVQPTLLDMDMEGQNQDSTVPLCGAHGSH
Sequence of Casein kinase I isoform delta (Homo sapiens) (P48730 whole entry, looked up, canonical isoform): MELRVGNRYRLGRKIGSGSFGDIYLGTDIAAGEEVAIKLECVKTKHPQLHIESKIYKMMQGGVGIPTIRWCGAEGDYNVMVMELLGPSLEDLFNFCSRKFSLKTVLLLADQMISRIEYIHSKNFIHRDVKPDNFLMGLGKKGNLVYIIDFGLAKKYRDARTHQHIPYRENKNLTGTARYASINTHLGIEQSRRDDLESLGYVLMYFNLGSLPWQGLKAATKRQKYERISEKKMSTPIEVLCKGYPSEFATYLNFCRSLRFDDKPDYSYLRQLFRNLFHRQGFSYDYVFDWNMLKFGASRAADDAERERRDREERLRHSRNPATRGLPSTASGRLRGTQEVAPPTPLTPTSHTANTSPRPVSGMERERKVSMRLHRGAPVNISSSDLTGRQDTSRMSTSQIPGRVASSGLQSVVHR
Sequence of Mitogen-activated protein kinase 10 (Homo sapiens), P53779 [C154A] (P53779 whole entry C154A): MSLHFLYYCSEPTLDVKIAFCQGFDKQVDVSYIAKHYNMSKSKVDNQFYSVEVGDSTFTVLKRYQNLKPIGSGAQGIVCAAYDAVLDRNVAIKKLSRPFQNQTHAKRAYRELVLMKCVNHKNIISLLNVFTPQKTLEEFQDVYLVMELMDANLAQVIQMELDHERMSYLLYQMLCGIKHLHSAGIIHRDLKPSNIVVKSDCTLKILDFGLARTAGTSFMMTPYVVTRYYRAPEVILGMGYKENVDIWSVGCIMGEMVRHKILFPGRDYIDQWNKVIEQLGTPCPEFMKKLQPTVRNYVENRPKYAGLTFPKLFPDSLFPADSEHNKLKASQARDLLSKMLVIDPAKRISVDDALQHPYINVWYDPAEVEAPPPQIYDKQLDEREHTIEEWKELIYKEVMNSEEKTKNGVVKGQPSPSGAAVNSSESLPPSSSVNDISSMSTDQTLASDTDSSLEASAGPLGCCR
Sequence of Dual specificity protein kinase CLK4 (Homo sapiens) (Q9HAZ1 whole entry, looked up): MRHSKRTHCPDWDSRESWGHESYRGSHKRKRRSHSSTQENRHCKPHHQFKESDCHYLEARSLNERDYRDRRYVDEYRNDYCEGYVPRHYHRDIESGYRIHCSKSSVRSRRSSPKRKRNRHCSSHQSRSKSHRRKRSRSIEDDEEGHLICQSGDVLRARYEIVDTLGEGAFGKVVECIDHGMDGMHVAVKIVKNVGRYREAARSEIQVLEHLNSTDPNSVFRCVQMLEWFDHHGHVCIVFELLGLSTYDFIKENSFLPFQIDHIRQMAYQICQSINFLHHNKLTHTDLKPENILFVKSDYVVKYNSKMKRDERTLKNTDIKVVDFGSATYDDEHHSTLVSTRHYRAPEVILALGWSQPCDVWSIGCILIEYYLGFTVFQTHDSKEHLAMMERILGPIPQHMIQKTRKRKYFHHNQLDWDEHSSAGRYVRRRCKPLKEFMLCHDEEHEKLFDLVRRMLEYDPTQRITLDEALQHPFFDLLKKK

In the case of C=CC(=O)Nc1cccc(C(=O)Nc2ccc(Nc3cc(-c4[nH]c(SC)nc4C)ccn3)cc2)c1, the Activity [1] is reported as “inactive”, the Activity [2] is reported as 10 to 29% and the Activity [3] is reported as 10 to 29%. For the same compound, the Activity [4] was 10 to 29% and the Activity [5] was 10 to 29%.
